Measurements gathered from unrelated publications.
Protocols differ between the studies behind these lines.
Cell line: MOLM-13
Observed: cell growth or viability

SMILES | test | conditions | quantity | value
COc1cc(F)ccc1-c1cc(Nc2cc(CS(C)(=N)=O)ccn2)ncc1F (stereo not drawn) |  | 24 h | GI50 | 93.8 nM
COc1cc(Nc2nccc(-c3cnn4nc(OC)ccc34)n2)cc(C(F)(F)F)c1 | ATP luminescence |  | IC50 | 150 nM
Nc1nc(Nc2ccc3c(c2)CC[C@@H](N2CCCC2)CC3)nn1-c1cc2c(nn1)-c1ccccc1CCC2 | trypan blue | 72 h | IC50 | 167 nM
COc1cc(-c2ncn(/C=C\C(=O)OC(C)C)n2)cc(C(F)(F)F)c1 |  | 72 h | IC50 | 15 nM
CC[C@@H](C)[C@H](N)C(=O)N1Cc2ccccc2C1 | ATP luminescence | 48 h | IC50 | 1860 nM
NNCCc1ccccc1 | resazurin | 96 h | EC50 | > 2000 nM
CC(C)C[C@H](NC(=O)[C@H](Cc1ccccc1)NC(=O)c1cnccn1)B(O)O | ATP luminescence |  | IC50 | 4.5 nM
C#CCN(C)Cc1ccccc1 | resazurin | 96 h | EC50 | > 2000 nM
Cc1cc2c(cc1N1C(=O)c3cccc4c(CCCO)ccc(c34)C1=O)n(C)c(=O)n2C (racemic) | resazurin |  | GI50 | 1060 nM
N[C@H]1CC[C@H](N[C@@H]2C[C@H]2c2ccccc2)CC1 | resazurin | 96 h | EC50 | 0.21 nM
COc1cc2nccc(Oc3ccc(NC(=O)C4(C(=O)Nc5ccc(F)cc5)CC4)cc3)c2cc1OC | trypan blue | 72 h | IC50 | 10 nM
CCCON(Cc1ccc(C(=O)NO)cc1)C(=O)Nc1ccccc1 | ATP luminescence | 72 h | IC50 | 239 nM
O=C(O)c1ccc(CN2CCC(CN[C@@H]3C[C@H]3c3ccccc3)CC2)cc1 | resazurin | 96 h | EC50 | 40.2 nM
CCCCN(Cc1ccc(C(=O)NO)cc1)C(=O)Nc1ccccc1 | ATP luminescence | 72 h | IC50 | 220 nM
N[C@@H](CC(=O)N1CCN(C(c2ccc(F)cc2)c2ccc(F)cc2)CC1)C(=O)N1Cc2ccccc2C1 | ATP luminescence | 48 h | IC50 | 2030 nM
